# High-throughput results: PubChem, several laboratories
# An excerpt weighted towards active compounds, which were near 5.8% of everything screened.
# WT yeast gro inh: growth inhibition of WT yeast, mitochondrial fusion screen. mitochondrial fusion phenotypic screen, WT strain. inhibition, % at 10 µM. 2.1% of 190,000 active; in the data active = inhibition above about 58%; tested in S. cerevisiae
# ROMK primary: modulates human ROMK potassium channel activity; P48048; Tet-inducible ROMK, thallium flux fluorescence; actives lie on both sides; B-score at 10 µM; 2% of 130,000 active;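 active = signal ratio slope over the read window, or its plate-corrected B-score, at least 3 SD from the plate mean, either direction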;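 also: B-score of the F/F0 ratio slope over 7 to 12 s after thallium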
# 14-3-3 Bad PPI: disrupts binding of bovine 14-3-3 zeta to phospho-Bad peptide; inhibition, % at 21.7 µM; P63103; TR-FRET 14-3-3zeta/Dy647-pBad peptide displacement, 1 h; 0.71% of 220,000 active;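 active = inhibition above about 70%, limit read from the data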
# NCF1 inh: inhibitors of human p47phox binding. P14598. p47phox/p22phox peptide binding, fluorescence polarization, 2 h. inhibition, % at 24.7 µM. 0.53% of 220,000 active;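 active = inhibition above about 30%, limit read from the data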
# Target sequence (P14598 whole entry, looked up): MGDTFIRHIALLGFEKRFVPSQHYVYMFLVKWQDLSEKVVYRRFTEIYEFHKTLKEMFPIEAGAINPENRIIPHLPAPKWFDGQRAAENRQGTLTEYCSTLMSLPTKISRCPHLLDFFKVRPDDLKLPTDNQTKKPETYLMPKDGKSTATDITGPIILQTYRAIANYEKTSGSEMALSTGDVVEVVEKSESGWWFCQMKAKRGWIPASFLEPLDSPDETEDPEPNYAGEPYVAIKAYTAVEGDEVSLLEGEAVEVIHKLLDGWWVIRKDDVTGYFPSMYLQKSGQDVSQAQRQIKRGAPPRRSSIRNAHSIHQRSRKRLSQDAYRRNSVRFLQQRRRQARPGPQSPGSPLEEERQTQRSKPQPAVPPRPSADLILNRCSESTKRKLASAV
# RBBP9 inhibitor: human RBBP9 hydrolase inhibition; O75884; recombinant RBBP9, FP-Rh probe fluorescence polarization; inhibition, % at 7.94 µM; 0.2% of 220,000 active;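 active = inhibition above the campaign mean of all tested compounds plus 3 SD, cut at about 14% in these data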
# Target sequence (O75884 whole entry, looked up): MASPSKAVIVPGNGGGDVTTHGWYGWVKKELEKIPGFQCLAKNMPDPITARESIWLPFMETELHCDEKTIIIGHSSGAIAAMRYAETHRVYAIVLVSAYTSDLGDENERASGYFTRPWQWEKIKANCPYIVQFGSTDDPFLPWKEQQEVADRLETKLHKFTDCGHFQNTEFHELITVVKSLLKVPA
#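 Test system – recombinant human RBBP9 · Input – RBBP9 2.5 µM in dispensing solution, pre-mixing · Medium – Tris buffer pH 8.0, NaCl, Pluronic · Schedule – preincubation 30 min plus labeling 45 min at 25 °C · Measured by – fluorescence polarization · Measure – % inhibition · Controls – DMSO and no-protein wells · Replicates – one well per compound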
# KCC2 mod: modulators of human KCC2 chloride dependent transport. KCC2 cells, thallium flux FluoZin-2 fluorescence. B-score of Tl+ flux slope (higher = more flux/activation; lower = inhibition) at 10 µM. 2.2% of 190,000 active. AID 1456;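 active = thallium flux slope and its plate-corrected score both differing from the plate sample mean at a set confidence after two filtering rounds, in either direction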;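 also: slope of fluorescence scaled to starting intensity during 10 to 20 s after thallium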
# KCC2 secondary: KCC2 (human) modulation, secondary assay | shares compounds with KCC2 mod | HEK293-KCC2, thallium flux, FluoZin2 fluorescence; stronger effect = higher value | normalised thallium flux (F/F0 slope) at 10 µM | 15% of 3,700 active;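 active = thallium flux slope above the same plate's solvent-only control mean plus 3 SD; inconclusive = the two replicate wells disagree; inactive = no significant difference from solvent-only control wells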
# KCC2 bumet counter: bumetanide-insensitive thallium flux in KCC2 cells with ouabain, counter-screen; shares compounds with KCC2 mod; HEK293-KCC2 + bumetanide/ouabain, thallium flux FluoZin2; stronger effect = higher value; normalized thallium flux at 10 µM; 49% of 3,700 active; AID 1714;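 active = thallium entry rate above the same plate's blocked-transporter control wells by more than 3 SD; inconclusive = the two repeat wells disagree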;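 also: raw slope of fluorescence over initial fluorescence between 10 and 20 s after thallium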
# KCC2 secondary2: confirmation of human KCC2 transport modulators; shares compounds with KCC2 mod; HEK293-KCC2, thallium flux FluoZin2 fluorescence; actives lie on both sides; F/F0 rise rate, 10–20 s post-thallium; normalized thallium flux at 10 µM; 23% of 3,700 active; AID 1715;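 active = thallium flux slope more than 3 SD above or below the plate's solvent-only control mean, mostly below; inconclusive = the two repeat wells disagreed; inactive = no significant shift from solvent-only controls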
# HEK293 Tl flux: counter-screen for KCC2 modulators: effect in parental HEK293 cells; shares compounds with KCC2 mod; thallium flux FluoZin2, ouabain; baseline-ratio fluorescence slope, 10–20 s after thallium; thallium flux rate (normalised fluorescence) at 10 µM; 46% of 3,700 active; AID 1716;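 active = thallium flux rate significantly above the same plate's solvent-only control wells, beyond their mean plus 3 SD; inconclusive = the two replicate wells gave conflicting results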
# KCC2 retest ouab: confirmation of human KCC2 modulators with ouabain. HEK293-KCC2, thallium flux FluoZin2 fluorescence; bidirectional: low = inhibitor, high = activator. 48% of 3,700 active. raw Tl+ flux slope (below DMSO = inhibition, above = activation) at 10 µM. AID 1717. shares compounds with KCC2 mod;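 active = thallium flux slope beyond 3 SD from same-plate DMSO control mean in most replicates, usually higher, sometimes lower; inconclusive = repeat tests gave conflicting results; inactive = no significant difference from controls in most replicates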;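 also: slope of initial-normalized fluorescence between seconds 10 and 20 after thallium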
# HEK293 Tl flux2: parental HEK flux effect, counter-screen 2; 33% of 3,700 active; thallium flux slope at 10 µM; HEK293 parental, thallium flux FluoZin-2 fluorescence slope; shares compounds with KCC2 mod;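 active = thallium flux slope above the same plate's solvent-control mean plus 3 SD in both duplicate wells; inconclusive = duplicate wells that disagreed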;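 also: run without ouabain in cells lacking the KCC2 cotransporter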
# Hits are given with their value; . = inactive; ? = inconclusive; / = no result shown.
SMILES,WT yeast gro inh,ROMK primary,14-3-3 Bad PPI,NCF1 inh,RBBP9 inhibitor,KCC2 mod,KCC2 secondary,KCC2 bumet counter,KCC2 secondary2,HEK293 Tl flux,KCC2 retest ouab,HEK293 Tl flux2
O=C(COC(=O)CC(c1ccccc1)c1ccccc1)Nc1cccc(F)c1,.,/,.,.,.,.,/,/,/,/,/,/
COc1ccc(-c2nnc(NC(=O)c3ccccc3C)o2)cc1,63.9,/,.,.,/,4.49,0.0149,0.0239,.,0.0128,.,?
COc1cccc(C2c3c(oc4ccc(F)cc4c3=O)C(=O)N2CCCN2CCOCC2)c1 (stereo unspecified),.,/,.,.,.,11,.,0.011,.,0.013,?,0.014
S=c1[nH]nc(-c2ccc(Br)cc2)n1Cc1ccccc1,.,.,.,.,.,24,.,0.027,.,0.026,0.029,?
Fc1ccc(N2N=C(c3cccs3)CC2c2ccccc2)cc1 (stereo unspecified),.,.,.,.,.,.,/,/,/,/,/,/
CCOc1ccc(N2C(=O)CS/C2=N/NC(=O)COc2ccc3ccccc3c2)cc1,.,/,.,.,.,-5,.,.,0.029,.,0.016,.
Nc1ccc(S(=O)(=O)C(F)(F)F)cc1N,.,.,.,.,.,.,/,/,/,/,/,/
CCOC(=O)C1CCCN(c2nc3ccccc3nc2C(C#N)C(=O)OCC)C1 (stereo unspecified),.,/,.,.,.,.,/,/,/,/,/,/
COc1cc(C(=O)NCCc2cn3ccc(C)cc3n2)cc(OC)c1OC,.,/,.,.,.,-3.4,?,?,.,.,.,.
CCN(CC)CC(C)OC(=O)c1ccccc1Cl (stereo unspecified),.,.,.,.,.,.,/,/,/,/,/,/
Cn1c(CSc2nc3ccccc3s2)nc2ccccc21,.,.,.,.,.,-4.4,.,.,0.024,.,?,.
CCCCCCCCC(=O)NNC(=O)c1c(O)c2ccccc2n(CC)c1=O,.,.,.,.,.,9.5,.,0.022,.,0.019,0.03,0.019
O=C(CO/N=C\c1ccccc1)Nc1ccccc1C(=O)N1CCOCC1,.,.,.,.,.,.,/,/,/,/,/,/
COc1cc2[nH]c(=S)n(C3CCCC3)c(=O)c2cc1OC,.,.,.,.,.,24,?,0.043,.,0.017,0.038,0.01
CC1=NN(C(N)=S)C(=O)C1N=Nc1ccccc1 (stereo unspecified),70,.,.,.,.,5.2,.,0.024,.,?,?,.
CCN(CCCNC(=O)COc1cc(=O)n(CC)c2ccccc12)c1ccccc1,.,.,.,.,.,4.6,.,.,?,0.0063,.,.
COc1ccc(N2CCN(C(=O)c3cc(N4C(=O)C5C6CCC(C6)C5C4=O)ccc3Cl)CC2)cc1 (stereo unspecified),.,.,.,.,.,.,/,/,/,/,/,/
c1ccc(CN=C2NN=C(c3cc4ccccc4o3)CS2)cc1,.,.,.,.,.,.,/,/,/,/,/,/
COc1ccc2c(c1)C(C)=CC(C)(C)N2S(=O)(=O)c1ccc(Br)cc1,.,.,.,.,.,.,/,/,/,/,/,/
Cc1c(NS(=O)(=O)c2cccs2)cccc1-c1nc2cccnc2s1,/,/,.,.,.,.,/,/,/,/,/,/
O=C1O/C(=C/c2ccccc2)c2ccccc21,.,.,.,.,.,.,/,/,/,/,/,/
Cc1ccc(/C=N/n2c(-c3ccncc3)n[nH]c2=S)s1,/,/,.,.,.,.,/,/,/,/,/,/
CCSc1nc2c(c(=O)[nH]c(=O)n2C)n1C,.,.,.,.,.,.,/,/,/,/,/,/
CCOC(=O)N1CCC(N2CCCC(CO)(Cc3cccc(OC)c3)C2)CC1 (stereo unspecified),.,.,.,.,.,.,/,/,/,/,/,/
O=c1[nH]c(CSc2ncnc3sc(-c4ccccc4)cc23)nc2ccccc12,/,/,.,.,.,27,.,0.024,.,0.021,0.032,0.014
SMILES,WT yeast gro inh,ROMK primary,14-3-3 Bad PPI,NCF1 inh,RBBP9 inhibitor,KCC2 mod,KCC2 secondary,KCC2 bumet counter,KCC2 secondary2,HEK293 Tl flux,KCC2 retest ouab,HEK293 Tl flux2
O=C(CC(=O)c1ccccc1)Nc1cc(C(F)(F)F)ccc1Cl,.,.,.,.,.,.,/,/,/,/,/,/
COc1ccc(-n2c(=S)[nH]c3sc(-c4ccccc4)cc3c2=O)c(OC)c1,/,.,.,.,.,9.5,0.014,0.027,0.025,0.02,?,.
CC(=O)NCCC(=O)N1CCCC(CNC(=O)c2ccc(-c3ccccc3)cc2)C1 (stereo unspecified),.,.,.,.,.,-4.5,.,.,?,.,0.013,.
Cc1c(CN2CCC(CO)(Cc3cccc(C(F)(F)F)c3)CC2)c2ccccc2n1C,.,.,.,.,.,/,/,/,/,/,/,/
COc1ccc(S(=O)(=O)N(CCc2ccccc2)CC(=O)O)cc1Cl,.,/,.,.,.,-3.77,.,?,0.0268,.,0.0168,.
O=[N+]([O-])c1cccc(COc2ncnc3cc([N+](=O)[O-])ccc23)c1,/,/,.,.,.,.,/,/,/,/,/,/
CCN1CCN(C(=S)c2ccc([N+](=O)[O-])cc2)CC1,.,/,.,.,.,.,/,/,/,/,/,/
CCOC(=O)c1nc(Nc2cc(C)cc(C)c2)c2ccccc2n1,.,.,.,.,.,.,/,/,/,/,/,/
Cc1cccc2cc3c(nc12)SC(=NCC1CCCO1)N(Cc1ccco1)C3 (stereo unspecified),.,/,.,.,.,.,/,/,/,/,/,/
Cc1ccc(OCCn2c(CCCO)nc3ccccc32)cc1,.,.,.,.,.,.,/,/,/,/,/,/
CCOC(=O)c1ccc(NC(=O)CSc2nc(C)cc(=O)[nH]2)cc1,.,.,.,.,.,/,.,.,.,.,.,.
Cc1ccccc1OCc1n[nH]c(=S)n1Cc1ccccc1,73,.,.,.,.,6.1,.,0.029,0.041,0.024,0.03,0.031
CSc1ncccc1C(=O)N1CCCC(CCC(=O)NCc2ccc(F)c(F)c2)C1 (stereo unspecified),.,.,.,/,.,.,/,/,/,/,/,/
Cc1nc(C(=O)NNC(=O)c2ccc(Cl)cc2)c(C(F)(F)F)o1,/,.,.,.,.,17,.,0.03,0.039,0.024,0.035,0.02
S=c1[nH]nc(-c2cccnc2)n1/N=C/c1cccs1,.,.,.,.,.,.,/,/,/,/,/,/
CCCCn1c(-c2cccs2)nc2nc3ccccc3nc21,.,/,.,.,.,/,/,/,/,/,/,/
CCOC(=O)c1sc(CS(=O)(=O)c2ccc(Cl)cc2)nc1C,/,.,.,.,.,.,/,/,/,/,/,/
